Results on 7 molecules are retold here after publication PMC10560980 (International Journal for Parasitology: Drugs and Drug …, 2023).

Molecules are shown by their SMILES. Entries after “also recorded” stand apart in the source; their conditions may differ. Read-outs that look alike come from different tables or passages of the source.

For data set [1], the system named is BRIS/91/HEPU/1279 trophozoites. In words: Minimum lethal concentration. In kind it is cell-based, Giardia duodenalis. As to conditions: 48 h exposure, then four days in culture. In a few lines: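 Assemblage B BRIS/91/HEPU/1279 trophozoites in modified TYI-S-33 were exposed to compound for 48 h. They were then returned to drug-free culture for four more days and imaged by brightfield at 10x to judge regrowth. Albendazole ran alongside. Experiments were done at least three times in duplicate.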

Data set [2] has as its system assemblage B G. duodenalis BRIS/91/HEPU/1279 trophozoites. In words: G. duodenalis compound susceptibility assay. The class given is cell-based. As to conditions: Giardia duodenalis.
Data set [3] has as its system Neonatal Foreskin Fibroblasts (NFF). Briefly: Mammalian cell susceptibility assay. In kind it is cell-based, human. As to conditions: for IC50: read-out: IC50 (M; mean ± SD) NFF; for Selectivity: NFF IC50 / Giardia IC50.
In data set [4] the test system is L. donovani DD8 amastigotes. Briefly: L. donovani intracellular amastigote imaging assay in THP-1 cells. The class given is cell-based. As to conditions: Leishmania donovani, THP-1, 96 h, read-out: IC50 (M; mean ± SD) L. donovani. In a few lines: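 L. donovani DD8 promastigotes were kept in modified M199 Hanks medium, pH 6.8, with 10% heat-inactivated FBS at 27 °C. PMA-differentiated THP-1 cells were infected with metacyclic promastigotes (1:5 host:parasite), then exposed 96 h to 80–0.004 µM final. Cells were fixed in 4% paraformaldehyde, stained with SYBR green/CellMask Deep Red and imaged at 20x; an infected cell held >3 parasites. Controls were 2 µM amphotericin B and 0.4% DMSO. Assays ran twice in triplicate; IC50 came from 4-parameter regression.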

The test system of data set [5] is Enterococci faecalis (ATCC 29212). Briefly: Antibacterial microbroth dilution. The class given is cell-based. As to conditions: 20 h exposure, LB broth. The gist of the method: (§1)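 Broth microdilution per CLSI in LB broth. A 20 mM test-compound solution was diluted in LB broth. Organisms were exposed to compound for 20 h, then growth inhibition was scored to define the MIC. Ampicillin was the positive control.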
A general note: Broth dilution looks for growth in wells or tubes with falling amounts of substance.

For data set [6], the system named is Staphylococcus aureus (ATCC 29213). Briefly: Antibacterial microbroth dilution. The class given is cell-based. As to conditions: 20 h exposure, LB broth. In a few lines:
as §1

Data set [7] relates to Escherichia coli (ATCC 25922). In words: Antibacterial microbroth dilution. In kind it is cell-based. As to conditions: 20 h exposure, LB broth. In a few lines:
as §1

Data set [8] has as its system Plasmodium falciparum 3D7 asexual erythrocytic parasites. In words: 48 h [3H]-hypoxanthine incorporation assay. In kind it is cell-based. As to conditions: for IC50: Plasmodium falciparum, 3D7, 48 h, read-out: IC50 (M; mean ± SD) P. falciparum; for average % inhibition at highest concentration tested, P. falciparum: at 5.0 × 10^−5 M (50 μM), 50 µM. In a few lines: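 Compound exposure and [3H]-hypoxanthine uptake ran 48 h. Controls were uninfected RBC background, untreated, DMSO vehicle and chloroquine. % inhibition was taken versus matched vehicle minus background. At least two independent assays were run in triplicate. Where no IC50 could be fitted, % inhibition at the highest concentration was reported.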

A short description of data set [9]: Aqueous solubility. The class given is physicochemical.
Data set [10] concerns Trypanosoma cruzi Tulahuen strain intracellular amastigotes. In words: T. cruzi intracellular amastigote imaging assay in 3T3 cells. As to conditions: for IC50: Trypanosoma cruzi, TULAHUEN, NIH3T3, read-out: IC50 (M; mean ± SD) T. cruzi. The class given is cell-based. The gist of the method:
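T. cruzi Tulahuen was maintained in 3T3 fibroblasts in phenol red-free RPMI with 10% FBS and passaged with freshly egressed trypomastigotes. Intracellular amastigotes were scored by high-content imaging, with final concentrations up to 73.2 µM. Each compound was run as single point over three experimental replicates. Controls were 30 µM puromycin (host cells) and 12 µM nifurtimox (amastigotes). IC50 came from 4-parameter variable-slope nonlinear regression.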

The test system of data set [11] is faecal microbiome. In words: Microbiome assessment. In kind it is in vivo, outbred Swiss mice. In a few lines: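 Three groups of 12 outbred Swiss mice received vehicle control, metronidazole 100 mg/kg or test compound 7.4 mg/kg daily on days 1, 2 and 3. Faecal samples were collected from individual animals on days 0–5 and stored at room temperature in 80% ethanol. About 0.2 g of each sample was homogenised with glass beads in lysis buffer for 16S rRNA profiling.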

In data set [12] the test system is MTZ resistant assemblage B BRIS/91/HEPU/1279m1 parasites. Briefly: G. duodenalis compound susceptibility assay. As to conditions: Giardia duodenalis, 48 h, read-out: IC50 (nM; mean ± SD) AB-MTZ. The class given is cell-based. The gist of the method: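 The metronidazole-resistant assemblage B line was kept in modified TYI-S-33 with 10% heat-inactivated FBS and penicillin/streptomycin under 15 µM metronidazole, withdrawn two days before testing. Trophozoites had 48 h dose-response exposure and were scored by automated microscopy, at least three times in triplicate. Inhibition was taken versus DMSO vehicle minus media background. IC50 came from 4-parameter variable-slope nonlinear regression.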

Data set [13] in a line: Storage stability of solid. The class given is physicochemical. As to conditions: crystalline solid; ambient conditions; several months.
Data set [14] deals with Human Embryonic Kidney (HEK-293) cells. Briefly: Mammalian cell susceptibility assay, HEK-293. The class given is cell-based. As to conditions: HEK293, read-out: growth inhibition, HEK293.
In data set [15] the test system is G. duodenalis BRIS/87/HEPU/713 assemblage A. In words: G. duodenalis compound susceptibility assay. As to conditions: Giardia duodenalis, 48 h, read-out: IC50 (nM; mean ± SD) AA. In kind it is cell-based.
Data set [16] relates to G. duodenalis BAH2c2. Briefly: In vivo efficacy in mouse model of giardiasis. Also noted: species or system outbred Swiss mice. In a few lines: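 Seven-day-old outbred Swiss pups (groups of ten) were orally gavaged with 10^5 BAH2c2 trophozoites in 0.9% saline. Faecal cysts were tracked daily by centrifugal flotation and immunofluorescence counting. About 1 week post-infection, mice received oral gavage once daily for three days: vehicle, test compound, or metronidazole 100 mg/kg. The next day, small-intestine trophozoites were counted manually and large-intestine cysts per gram. Efficacy followed WAAVP guidelines; groups were compared by t-test.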

Data set [17] deals with Giardia. As to conditions: in humans; ref Nabarro et al., 2015; cited from earlier work.
The mark [18] stands for this setting: 48 h, read-out: IC50 (M; mean ± SD) Giardia (48h), Compounds Australia samples, assemblage B BRIS/91/HEPU/1279 trophozoites, 48 h, > = highest concentration tested.
[19] abbreviates: read-out: IC50 (M; mean ± SD) Giardia AB, purchased (ChemDiv) or synthesized batches, assemblage B BRIS/91/HEPU/1279.
[20] abbreviates: 0.74 mg/kg for three days, oral gavage, PBS vehicle.
Where [21] appears, read: 7.4 mg/kg daily for three days, 50%PBS/DMSO vehicle, P > 0.05.
[22] abbreviates: 100 mg/kg for three days, positive control, first experiment.

`CCCSc1ccc2nc(NC(=O)OC)[nH]c2c1` [ABZ, Albendazole, reference compound]: the “minimum lethal concentration (MLC)” value in data set [1] is 0.15 µM. For the same molecule, the IC50 in data set [2] (setting [18]) was 57 nM; in data set [2] (setting [19]), 57 nM; in data set [3] (Homo sapiens, Fibroblast), 1100 nM. Moreover, the Selectivity in [3] worked out at 19.3.

As for `C[C@@H]1[C@H](O)[C@@H](C)/C=C/C=C/C=C/C=C/C=C/C=C/C=C/[C@H](O[C@@H]2O[C@H](C)[C@@H](O)[C@H](N)[C@@H]2O)C[C@@H]2O[C@](O)(C[C@@H](O)C[C@@H](O)[C@H](O)CC[C@@H](O)C[C@@H](O)CC(=O)O[C@H]1C)C[C@H](O)[C@H]2C(=O)O` [AMB, Amphotericin B, reference compound], the IC50 in data set [4] was 87 nM.

For the molecule `CC1(C)S[C@@H]2[C@H](NC(=O)[C@H](N)c3ccccc3)C(=O)N2[C@H]1C(=O)O` [AMP, ampicillin, reference compound], the “MIC (M) E. faecalis” value in data set [5] was under 3.7e-05 M. Also, the “MIC (M) S. aureus” value in data set [6] is under 3.7e-05 M. For the same molecule, the “MIC (M) E. coli” value in [7] was under 3.7e-05 M.

As for `CCN(CC)CCCC(C)Nc1ccnc2cc(Cl)ccc12` (stereo not shown) [CQ, chloroquine, reference compound], the IC50 in data set [3] (Homo sapiens, Fibroblast) amounted to 31000 nM; in data set [8] it was 14 nM.

Consider `Cc1cc2[nH]c(C(=O)Nc3ccccc3Cl)c(CN3CCOCC3)c2s1` [Compound 2, N-(2-chlorophenyl)-2-methyl-6-(morpholinomethyl)-4H-thieno [3,2-b]pyrrole-5-carboxamide], for which the “minimum lethal concentration (MLC)” value in [1] turned out to be 0.062 µM. Also, the aqueous solubility result in [9] is on record as “poor”. For the same molecule, in [5], the “MIC (M) E. faecalis” value is over 0.0002 M. Moreover, the IC50 in [10] is over 73000 nM; in data set [2] (setting [18]) it was 310 nM; in data set [2] (48 h, read-out: IC50 (nM; mean ± SD) AB, purchased/resynthesised batches, 48 h, BRIS/91/HEPU/1279 assemblage B), 8.6 to 12 nM; in [2] (setting [19]) it was 12 nM; in data set [3] (Homo sapiens, Fibroblast), over 10000 nM; in data set [8] it was over 50000 nM. For the same molecule, the IC50 in data set [12] is 5.5 nM; in data set [4] it was over 80000 nM; in [15] it was 10 nM. Further, the “growth inhibition, T. cruzi” value in [10] (up to highest concentration tested) is reported as under 50%. Besides, the “MIC (M) S. aureus” value in [6] is over 0.0002 M. The inhibition at 100 µM in [3] (Homo sapiens, Fibroblast, read-out: growth inhibition, NFF) is under 50%; in [14], under 50%. The molecule also came in with a Selectivity in data set [3] of over 32. For the same molecule, the selectivity indices in [3] (follow up studies, NFF and HEK293 vs Giardia) is recorded as over 8333. In addition, the “change in bacterial profile of faecal microbiome” value in data set [11] (7.4 mg/kg daily for three days) is on record as “does not impact the normal gut microbiota; also recorded: did not detect any significant (P < 0.05) changes in the bacterial profile; also recorded: did not significantly impact the gut microbial diversity”. The results for the “average % inhibition at highest concentration tested, P. falciparum” value in data set [8] and in data set [8] (listed as 2b) were under 50% and 2.0%, respectively. Further, the stability to storage entry in [13] is recorded as “stable”. Further, the “MIC (M) E. coli” value in data set [7] was over 0.0002 M. For the same molecule, the “reduction of cyst burden vs vehicle” value was found to be 98.8% in data set [16] (setting [20]) and 80.1% in [16] (setting [21]). Besides, the “reduction of trophozoite burden vs vehicle” value in data set [16] (setting [20]) was 73.5%; in data set [16] (setting [21]), 54.2%.

In the case of `Cc1ncc([N+](=O)[O-])n1CCO` [MTZ, metronidazole, reference compound], the reported failure rates entry in data set [17] was “up to 40%”. Further, the “change in bacterial profile of faecal microbiome” value in [11] (100 mg/kg daily for three days) was “significant shift from the vehicle (DMSO/PBS) and compound 2 exposed mice from Day 1–3”. Also, in data set [16] (setting [22]), the “reduction of cyst burden vs vehicle” value stood at 65.6% and the “reduction of trophozoite burden vs vehicle” value came to 98.1%.

Regarding `CC1CS(=O)(=O)CCN1/N=C/c1ccc([N+](=O)[O-])o1` (stereo not shown) [NFX, nifurtimox, reference compound], in [10], the IC50 amounted to 980 nM.

A word on the IC50: it is the concentration at which inhibition is half-maximal. By inhibition is commonly meant the change of the read-out against control, counted positive when it falls.
